This note sets out measurements from ChEMBL document CHEMBL1136815, “Synthesis and in vitro evaluation of novel small molecule inhibitors of bacterial arylamine N-acetyltransferases (NATs)” (Bioorg Med Chem Lett, 2003).

Structures are written as SMILES. Bounds are passed on as bounds.

The nature of one experiment: In vitro inhibition of recombinant Mycobacterium smegmatis Arylamine N-Acetyltransferase (MSNAT) -catalyzed acetylation of isoniazid (INH). Also noted: species or system Mycolicibacterium smegmatis. The method in brief: (§1)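 Pure recombinant M. smegmatis NAT acetylating isoniazid with acetyl CoA as donor. Acetyl CoA hydrolysis rate followed with 5,5'-dithio-bis(2-nitrobenzoic acid), reading the thio-2-nitrobenzoic acid product spectrophotometrically at 412 nm. Half-maximal inhibitory concentration (IC50) taken from this rate.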
The IC50 is the point on the concentration scale where inhibition reaches its midpoint. `CN1C/C(=C2/SC(=O)NC2=O)c2ccccc2S1(=O)=O`: the 50% inhibitory concentration (IC50) was over 100 µM.

With `O=C1NC(=O)/C(=C2\CN(Cc3ccc(Br)cc3)S(=O)(=O)c3ccccc32)S1`, the IC50 came out at 65 µM.

On to `O=C1NC(=O)/C(=C2\CNS(=O)(=O)c3ccccc32)S1`, for which the concentration for half-maximal inhibition (IC50) is over 100 µM.

Turning to `C=C(C)CCN1C/C(=C2/SC(=O)NC2=O)c2ccccc2S1(=O)=O`, the concentration for half-maximal inhibition (IC50) is over 100 µM.

As usually defined, the Ki is a dissociation constant, usually derived from enzyme kinetics or from competition with a known ligand. On to `CCCCCCCCN1C/C(=C2/SC(=O)NC2=O)c2ccccc2S1(=O)=O`, for which the half-maximal inhibitory concentration (IC50) worked out at 61 µM and the inhibition constant Ki is 43 µM.

On to `O=C1NC(=O)/C(=C2\CN(Cc3ccc(-c4ccccc4)cc3)S(=O)(=O)c3ccccc32)S1`, for which the half-maximal inhibitory concentration (IC50) is 20 µM and the Ki was 14.4 µM.

Take `CCCCCCCCCCN1C/C(=C2/SC(=O)NC2=O)c2ccccc2S1(=O)=O`: the IC50 turned out to be 22 µM and the inhibition constant (Ki) was 14.7 µM.

As to `O=C1NC(=O)/C(=C2\CN(CC3CC3)S(=O)(=O)c3ccccc32)S1`, the half-inhibitory concentration (IC50) was over 100 µM.

Take `O=C1NC(=O)/C(=C2\CN(CCOc3ccccc3)S(=O)(=O)c3ccccc32)S1`: the concentration for half-maximal inhibition (IC50) was over 100 µM.

Take `O=C1NC(=O)/C(=C2\CN(Cc3ccc(Cl)s3)S(=O)(=O)c3ccccc32)S1`: the half-inhibitory concentration (IC50) is 33 µM and the Ki amounted to 26.7 µM.

On to `O=C1NC(=O)/C(=C2\CN(Cc3ccccn3)S(=O)(=O)c3ccccc32)S1`, for which the 50% inhibitory concentration (IC50) is over 100 µM.

As to `O=C1NC(=O)/C(=C2\CN(Cc3ccc(/C=C/c4ccccc4)cc3)S(=O)(=O)c3ccccc32)S1`, the 50% inhibitory concentration (IC50) amounted to 29 µM and the inhibitory constant (Ki) was 14 µM.

`O=C1NC(=O)/C(=C2\CN(CC3CCCCC3)S(=O)(=O)c3ccccc32)S1`: the IC50 turned out to be 205 µM.

For the compound `O=C1NC(=O)/C(=C2\CN(Cc3ccccc3)S(=O)(=O)c3ccccc32)S1`, the half-maximal inhibitory concentration (IC50) is over 100 µM.

On to `O=C1NC(=O)/C(=C2\CN(CCC3CCCCC3)S(=O)(=O)c3ccccc32)S1`, for which the half-inhibitory concentration (IC50) was 82 µM.

Turning to `CCC(CC)CN1C/C(=C2/SC(=O)NC2=O)c2ccccc2S1(=O)=O`, the IC50 was found to be 92 µM.

The nature of another experiment: In vitro inhibition of recombinant Mycobacterium smegmatis Arylamine N-Acetyltransferase (MSNAT) -catalyzed acetylation of isoniazid (INH); not active. Also noted: species or system Mycolicibacterium smegmatis. In short, it runs like this:
as §1
For the compound `O=C1CSC(=O)N1` [THIAZOLIDINEDIONE], the IC50 entry is “Not Active”.

On to `O=C1CN(Cc2ccc3ccccc3c2)S(=O)(=O)c2ccccc21`, for which the half-maximal inhibitory concentration (IC50) entry is recorded as “Not Active”.

Another experiment in a line: In vitro inhibition of recombinant Mycobacterium smegmatis N-Acetyltransferase (MSNAT) -catalyzed acetylation of isoniazid (INH). Also noted: species or system Mycolicibacterium smegmatis. The method in brief: as §1
Turning to `O=C1NC(=O)/C(=C2\CN(Cc3ccc4ccccc4c3)S(=O)(=O)c3ccccc32)S1`, the IC50 amounted to 78 µM.

Another experiment in a line: Inhibition constant of Mycobacterium smegmatis N-Acetyltransferase (MSNAT) -catalyzed acetylation with respect to isoniazid. Also noted: species or system Mycolicibacterium smegmatis.
Turning to `O=C1NC(=O)/C(=C2\CN(Cc3ccc4ccccc4c3)S(=O)(=O)c3ccccc32)S1`, the affinity, expressed as Ki, was 70 µM.
